Laboratory results published in ChEMBL document CHEMBL1158568, “In silico directed chemical probing of the adenosine receptor family” (Bioorg Med Chem, 2010).

The compounds below were run against T1, Adenosine receptor A3 (Homo sapiens) (UniProt P0DMS8) (assay: Displacement of [3H]NECA from human adenosine A3 receptor expressed in human HeLa cells at 10 uM after 180 mins by beta scintillation counting).
T1 sequence (whole entry): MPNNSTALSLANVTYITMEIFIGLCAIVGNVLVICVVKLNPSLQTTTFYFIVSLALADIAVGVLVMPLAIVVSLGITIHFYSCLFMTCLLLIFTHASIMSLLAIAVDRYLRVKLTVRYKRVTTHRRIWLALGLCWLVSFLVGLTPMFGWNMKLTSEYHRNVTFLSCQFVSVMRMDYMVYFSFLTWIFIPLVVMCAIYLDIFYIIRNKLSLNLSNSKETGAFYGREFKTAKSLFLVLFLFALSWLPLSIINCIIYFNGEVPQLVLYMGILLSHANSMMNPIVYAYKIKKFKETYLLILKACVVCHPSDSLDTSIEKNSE
Assay type: cell-based
Method in brief: (§1)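 HeLa-A3 membranes (90 lg protein) in 50 mM Tris–HCl, 1 mM EDTA, 5 mM MgCl2, 2 UI/mL adenosine deaminase, pH 7.4; 30 nM [3H]NECA, 180 min at 25 °C, triplicates, GF/B filtration. Non-specific with 100 µM (R)-PIA. Tested at 10 µM or six concentrations 10 nM–100 µM; Ki by Cheng–Prusoff.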

inhibition [%]	Structure (SMILES)
26.1	N=C1c2c(C(N)=O)nc(-c3ccccc3O)n2CN1c1ccc(O)cc1
28	CCO/C(C)=N/c1c(C#N)ncn1Cc1ccccc1

What follows are compounds tested against T2, Adenosine receptor A2b (Homo sapiens, UniProt P29275) (assay: Antagonist activity at human adenosine A2B receptor expressed in HEK293 cells assessed as inhibition of […]-induced cAMP accumulation pre-incubated for 15 mins by enzyme immunoassay).
T2 sequence (P29275 whole entry): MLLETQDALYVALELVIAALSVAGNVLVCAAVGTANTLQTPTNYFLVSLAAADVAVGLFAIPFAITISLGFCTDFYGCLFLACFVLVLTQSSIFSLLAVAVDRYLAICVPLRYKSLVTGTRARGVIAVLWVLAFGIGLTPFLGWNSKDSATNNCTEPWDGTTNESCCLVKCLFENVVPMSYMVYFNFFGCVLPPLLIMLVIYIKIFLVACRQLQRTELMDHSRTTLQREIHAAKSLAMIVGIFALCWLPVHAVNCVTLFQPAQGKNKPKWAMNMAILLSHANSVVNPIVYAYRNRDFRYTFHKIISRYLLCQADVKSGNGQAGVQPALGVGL
Assay type: functional, cell-based
Method in brief: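 HEK-293 A2B cells seeded 10,000/well in EMEM F-12 with 10% FCS; 15 min pre-incubation at 37 °C with 30 µM rolipram and test compound, followed by 10 µM NECA for 15 min. Enzyme-immunoassay readout of intracellular cAMP at 450 nm; pKB by Leff–Dougall equation.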

pKb	Structure (SMILES)
5.7	N=C1c2c(C(N)=O)nc(-c3ccccc3O)n2CN1c1ccc(O)cc1

What follows are compounds tested against T2, Adenosine receptor A2b (assay: Displacement of [3H]DPCPX from human adenosine A2B receptor expressed in HEK293 cells after 30 mins by beta scintillation counting).
Assay type: cell-based

Ki [µM]	Structure (SMILES)
1.58	N=C1c2c(C(N)=O)nc(-c3ccccc3O)n2CN1c1ccc(O)cc1

Each compound was assayed against T3, Adenosine receptor A3 (Homo sapiens, UniProt P0DMS8) (assay: Displacement of [3H]NECA from human adenosine A3 receptor expressed in human HeLa cells after 180 mins by beta scintillation counting).
T3 sequence (P0DMS8 whole entry): T1 sequence (whole entry)
Assay type: cell-based
Method in brief: as §1

Ki [µM]	Structure (SMILES)
3.16	Cc1ccc(-c2nc(C(=O)Nc3ccccn3)c3n2CCCCC3)cc1

What follows are compounds tested against T4, Adenosine receptor A2b (Homo sapiens) (UniProt P29275) (assay: Displacement of [3H]DPCPX from human adenosine A2B receptor expressed in HEK293 cells at 10 uM after 30 mins by beta scintillation counting).
T4 sequence (whole entry): T2 sequence (P29275 whole entry)
Assay type: cell-based

inhibition [%]	Structure (SMILES)
19	Cc1ccc(-c2nc(C(=O)Nc3ccccn3)c3n2CCCCC3)cc1
55.4	N=C1c2c(C(N)=O)nc(-c3ccccc3O)n2CN1c1ccc(O)cc1
9.9	CCO/C(C)=N/c1c(C#N)ncn1Cc1ccccc1

These compounds were tested against T5, Adenosine receptor A1 (Homo sapiens) (UniProt P30542) (assay: Displacement of [3H]DPCPX from human adenosine A1 receptor expressed in CHO cells at 10 uM after 60 mins by beta scintillation counting).
T5 sequence (whole entry): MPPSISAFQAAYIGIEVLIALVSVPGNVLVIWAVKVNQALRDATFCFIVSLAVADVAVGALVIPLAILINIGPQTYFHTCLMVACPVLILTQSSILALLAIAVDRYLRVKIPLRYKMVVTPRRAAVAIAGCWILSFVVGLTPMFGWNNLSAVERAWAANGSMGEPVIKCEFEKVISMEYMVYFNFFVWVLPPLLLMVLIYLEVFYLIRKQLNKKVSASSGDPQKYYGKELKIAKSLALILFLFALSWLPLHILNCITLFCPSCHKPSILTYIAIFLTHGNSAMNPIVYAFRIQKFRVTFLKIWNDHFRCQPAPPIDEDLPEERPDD
Assay type: cell-based
Method in brief: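 Membranes of CHO-A1 cells (15 lg protein) in 20 mM Hepes, 100 mM NaCl, 10 mM MgCl2, 2 units/ml adenosine deaminase, pH 7.4, with 2 nM [3H]DPCPX; 60 min at 25 °C, duplicates. Non-specific binding with 10 µM (R)-PIA. Filtration, scintillation counting. Single point at 10 µM or six concentrations 10 nM–100 µM; Ki by Cheng–Prusoff.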

Structure (SMILES)	inhibition [%]
O=C(Nc1ccco1)c1nc2nc(-c3cccs3)cc(C(F)(F)F)c2s1	60.7
Cc1ccc(-c2nc(C(=O)Nc3ccccn3)c3n2CCCCC3)cc1	38.9
COc1cn(-c2ccccc2)nc1C(=O)Nc1ccc(C)cn1	51.9
CN1N=C(C(=O)Nc2ccc(Cl)cn2)C2COc3ccccc3C21 (centres undefined)	8
N=C1c2c(C(N)=O)nc(-c3ccccc3O)n2CN1c1ccc(O)cc1	26.8
Cc1cc(NC(=O)C2=C3N=C(c4cccs4)C=C(C(F)(F)F)N3NC2)no1	79

Further lines, results first:

inhibition [%]	Structure (SMILES)
18.8	OC1=NCC2C(C=NN2Cc2ccccc2)C(c2ccc(Br)cc2)S1 (centres undefined)
38.5	O=C(/N=C1\c2ccccc2CN1c1ncccn1)Nc1ccccc1
1.2	CCO/C(C)=N/c1c(C#N)ncn1Cc1ccccc1

What follows are compounds tested against T6, Adenosine receptor A2a (Homo sapiens, UniProt P29274) (assay: Displacement of [3H]ZM241385 from human adenosine A2A receptor expressed in human HeLa cells at 10 uM after 30 mins by beta scintillation counting).
Assay type: cell-based
Method in brief: (§2)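 Membranes from HeLa-A2A cells, 10 lg protein, in 50 mM Tris–HCl, 1 mM EDTA, 10 mM MgCl2, 2 UI/mL adenosine deaminase, pH 7.4; 3 nM [3H]ZM241385, 30 min at 25 °C, duplicates. 50 µM NECA defined non-specific binding. Single 10 µM point or six concentrations 10 nM–100 µM; Ki by Cheng–Prusoff.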

T6 sequence (P29274 whole entry): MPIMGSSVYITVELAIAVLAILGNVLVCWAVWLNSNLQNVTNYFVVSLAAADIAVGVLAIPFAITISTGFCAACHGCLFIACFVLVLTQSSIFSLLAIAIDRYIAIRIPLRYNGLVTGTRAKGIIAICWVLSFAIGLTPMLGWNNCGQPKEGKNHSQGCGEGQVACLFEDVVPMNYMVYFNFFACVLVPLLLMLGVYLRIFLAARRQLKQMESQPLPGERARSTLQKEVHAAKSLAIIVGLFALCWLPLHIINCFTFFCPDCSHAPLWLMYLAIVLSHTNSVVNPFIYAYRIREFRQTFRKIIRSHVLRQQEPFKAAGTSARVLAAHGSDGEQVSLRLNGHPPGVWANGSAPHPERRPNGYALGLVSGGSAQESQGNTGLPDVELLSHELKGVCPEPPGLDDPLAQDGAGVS

Structure (SMILES)	inhibition [%]
O=C(Nc1ccco1)c1nc2nc(-c3cccs3)cc(C(F)(F)F)c2s1	70.5
Cc1ccc(-c2nc(C(=O)Nc3ccccn3)c3n2CCCCC3)cc1	68.9
COc1cn(-c2ccccc2)nc1C(=O)Nc1ccc(C)cn1	59.6
CN1N=C(C(=O)Nc2ccc(Cl)cn2)C2COc3ccccc3C21 (centres undefined)	13.3
N=C1c2c(C(N)=O)nc(-c3ccccc3O)n2CN1c1ccc(O)cc1	15.2
Cc1cc(NC(=O)C2=C3N=C(c4cccs4)C=C(C(F)(F)F)N3NC2)no1	63

Now from value to compound:

inhibition [%]	Structure (SMILES)
8.1	OC1=NCC2C(C=NN2Cc2ccccc2)C(c2ccc(Br)cc2)S1 (centres undefined)
6.7	O=C(/N=C1\c2ccccc2CN1c1ncccn1)Nc1ccccc1
9.8	CCO/C(C)=N/c1c(C#N)ncn1Cc1ccccc1

Each compound was assayed against 5-hydroxytryptamine receptor 7 (Homo sapiens) (UniProt P34969) (assay: Displacement of [3H]SB269970 from human 5HT7 receptor expressed in HEK293 cells at 10 uM after 60 mins by beta scintillation counting).
Assay type: cell-based
Method in brief: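 HEK-293-5-HT7 membranes (5 lg protein) in 50 mM Tris–HCl, 4 mM CaCl2, 1 mM ascorbic acid, 0.1 mM pargyline, pH 7.4; 2 nM [3H]SB269970, compound at 10 µM, 60 min at 37 °C, duplicates. Non-specific defined with 25 µM clozapine.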

Sequence of 5-hydroxytryptamine receptor 7 (Homo sapiens) (P34969 whole entry): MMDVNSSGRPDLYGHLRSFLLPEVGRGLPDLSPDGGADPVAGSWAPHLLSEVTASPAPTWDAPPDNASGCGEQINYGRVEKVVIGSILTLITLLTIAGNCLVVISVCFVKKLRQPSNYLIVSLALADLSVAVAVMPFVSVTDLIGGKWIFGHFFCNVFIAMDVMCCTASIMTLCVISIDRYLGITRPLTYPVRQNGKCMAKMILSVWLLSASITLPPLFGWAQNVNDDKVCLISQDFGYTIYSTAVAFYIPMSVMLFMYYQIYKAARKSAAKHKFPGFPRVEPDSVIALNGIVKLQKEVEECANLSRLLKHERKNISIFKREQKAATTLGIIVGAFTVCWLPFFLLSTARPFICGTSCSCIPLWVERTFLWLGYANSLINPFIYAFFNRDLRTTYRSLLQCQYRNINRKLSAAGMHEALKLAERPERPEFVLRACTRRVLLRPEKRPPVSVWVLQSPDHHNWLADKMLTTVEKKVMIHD

Activity [%]	Structure (SMILES)
18	Cc1ccc(-c2nc(C(=O)Nc3ccccn3)c3n2CCCCC3)cc1
11	N=C1c2c(C(N)=O)nc(-c3ccccc3O)n2CN1c1ccc(O)cc1

Each compound was assayed against T6, Adenosine receptor A2a (assay: Displacement of [3H]ZM241385 from human adenosine A2A receptor expressed in human HeLa cells after 30 mins by beta scintillation counting).
Assay type: cell-based
Method in brief: as §2

Ki [µM]	Structure (SMILES)
2.51	Cc1ccc(-c2nc(C(=O)Nc3ccccn3)c3n2CCCCC3)cc1

The compounds below were run against T6, Adenosine receptor A2a (assay: Antagonist activity at human adenosine A2A receptor expressed in CHO cells assessed as inhibition of […]-induced cAMP accumulation pre-incubated for 15 mins by enzyme immunoassay).
Assay type: functional, cell-based
Method in brief: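 CHO-A2A cells, 10,000/well, in DMEM F-12 with 10% FCS; pre-incubated 15 min at 37 °C with 30 µM rolipram and test compound, then stimulated with 1 µM NECA for 15 min. cAMP measured by enzyme immunoassay at 450 nm; antagonist pKB derived from IC50 via Leff–Dougall equation.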

pKb	Structure (SMILES)
5.1	Cc1ccc(-c2nc(C(=O)Nc3ccccn3)c3n2CCCCC3)cc1

What follows are compounds tested against Histamine H1 receptor (Homo sapiens) (UniProt P35367) (assay: Displacement of [3H]pyrilamine from human histamine H1 receptor expressed in CHO cells at 10 uM after 60 mins by beta scintillation counting).
Assay type: cell-based
Method in brief: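 CHO-H1 membranes (1 lg protein) in 50 mM Tris–HCl pH 7.4 with 2 nM [3H]pyrilamine and compound at 10 µM; 60 min at 27 °C, duplicates. 10 µM triprolidine for non-specific binding; GF/C filtration, scintillation counting.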

Sequence of Histamine H1 receptor (Homo sapiens) (P35367 whole entry): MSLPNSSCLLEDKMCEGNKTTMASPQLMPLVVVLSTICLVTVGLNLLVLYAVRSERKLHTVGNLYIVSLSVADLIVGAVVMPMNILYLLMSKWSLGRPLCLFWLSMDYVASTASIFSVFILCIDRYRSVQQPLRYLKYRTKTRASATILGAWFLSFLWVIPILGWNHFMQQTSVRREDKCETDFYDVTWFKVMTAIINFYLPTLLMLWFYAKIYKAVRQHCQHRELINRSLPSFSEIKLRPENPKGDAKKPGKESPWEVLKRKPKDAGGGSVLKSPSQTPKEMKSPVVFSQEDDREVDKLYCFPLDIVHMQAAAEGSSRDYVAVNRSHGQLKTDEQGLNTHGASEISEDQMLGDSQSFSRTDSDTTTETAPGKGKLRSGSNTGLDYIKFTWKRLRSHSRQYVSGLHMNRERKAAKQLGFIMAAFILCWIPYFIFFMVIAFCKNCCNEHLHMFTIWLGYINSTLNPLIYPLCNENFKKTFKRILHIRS

Activity [%]	Structure (SMILES)
39	Cc1ccc(-c2nc(C(=O)Nc3ccccn3)c3n2CCCCC3)cc1
17	N=C1c2c(C(N)=O)nc(-c3ccccc3O)n2CN1c1ccc(O)cc1

Each compound was assayed against T7, Alpha-2A adrenergic receptor (Homo sapiens) (UniProt P08913) (assay: Displacement of [3H]MK912 from human adrenergic alpha2A receptor expressed in CHO cells at 10 uM after 30 mins by beta scintillation counting).
T7 sequence (whole entry): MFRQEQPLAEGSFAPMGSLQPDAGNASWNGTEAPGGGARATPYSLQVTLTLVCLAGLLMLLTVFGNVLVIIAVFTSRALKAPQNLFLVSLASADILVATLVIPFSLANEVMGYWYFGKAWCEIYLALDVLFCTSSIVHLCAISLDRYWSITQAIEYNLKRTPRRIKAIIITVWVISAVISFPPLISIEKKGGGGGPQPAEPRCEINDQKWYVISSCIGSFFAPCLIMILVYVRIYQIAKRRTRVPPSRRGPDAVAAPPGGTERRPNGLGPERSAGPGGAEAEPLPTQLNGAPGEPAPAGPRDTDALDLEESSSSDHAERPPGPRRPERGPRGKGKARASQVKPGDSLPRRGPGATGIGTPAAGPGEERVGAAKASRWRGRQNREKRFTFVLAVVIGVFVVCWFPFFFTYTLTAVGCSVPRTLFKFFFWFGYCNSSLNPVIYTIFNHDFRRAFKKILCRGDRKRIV
Assay type: cell-based
Method in brief: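 CHO-a2A membranes (25 lg protein) in 25 mM Na2PO4, pH 7.4, with 0.37 nM [3H]MK-912 and compound at 10 µM; 30 min at 25 °C, duplicates. Non-specific binding with 100 µM norepinephrine; filtration and scintillation counting.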

Activity [%]	Structure (SMILES)
12	Cc1ccc(-c2nc(C(=O)Nc3ccccn3)c3n2CCCCC3)cc1
28	N=C1c2c(C(N)=O)nc(-c3ccccc3O)n2CN1c1ccc(O)cc1
